HUVEC inhibit: inhibitors of HUVEC proliferation, primary screen, cell-based, 384-well | CellTiter-Glo luminescence, 72 h; stronger effect = lower value | viability, % at 10 µM (by protocol) | hit rate 1.1% among 86,000 | AID 648, 2007;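 active = viability at or below 30%; inactive = viability above 30%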;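 also: 100% = median luminescence of DMSO-only cell control wells on each plate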
Fibroblast inh: antiproliferative effect on LL 47 fibroblasts – human, LL 47 cells, CellTiter-Glo luminescence, primary screen | LL 47 human lung fibroblast viability, ATP luminescence; stronger effect = lower value | viability, % at 10 µM | hit rate 1.1% among 85,000;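 active = viability at or below 50% in the single dose screen; inactive = viability above 50%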;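 also: compound exposure lasted 72 h before the ATP readout; 100% = median luminescence of untreated cell-only wells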
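Test system: LL 47 human lung fibroblasts; Quantity: 1,150 cells/well; Buffer or medium: IMEM plus 15% FBS; Dosing: tenfold compound dosing solution, DMSO at 0.1%; Timing: overnight cell rest, 72 h compound treatment at 37 °C; Detection: ATP-based CellTiter-Glo luminescent readout; Read-out basis: viability percentage against median untreated-cell control; Controls: cell-only wells, no compound.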
H69AR growth 86K: proliferation blockers of H69AR lung cancer cells, primary screen, cell-based, human, 86K library | H69AR lung tumor viability, ATP luminescence, 72 h; stronger effect = lower value | viability, % at 10 µM | hit rate 6% among 85,000;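 active = viability at or below 40%; inactive = viability above 40%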;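 also: multidrug resistant small cell line overexpressing MRP-1 efflux transporter; 100% = mean luminescence of untreated control wells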
HCT116 bCat-KO: primary screen for growth suppressors in beta-catenin knockout HCT116 cells (colon tumor, human). AID 818, 2007. viability, % at 10 µM. hit rate 1.5% among 140,000. HCT116 beta-catenin knockout viability, CellTiter-Glo, 60 h; stronger effect = lower value;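 active = viability at or under a set limit, the compound median less 4 SD, cut at about 6% in these data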;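 also: 0% = Hyamine 1622 control at 20 µM and 100% = untreated cell control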
PTEN del growth: growth suppression of PTEN-null HCT116, primary screen, cell-based, CellTiter-Glo. hit rate 1.2% among 140,000. HCT116 PTEN-null viability, 60 h; stronger effect = lower value. viability, % at 10 µM. AID 827, 2007;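 active = viability at or below a set limit, 4 SD under the median of all tested compounds, cut at about 3.7% in these data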;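 also: PTEN knockout HCT116 line with beta catenin targeted HCT116 as companion control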
The depositor's hits bear a star; / = not tested or not shown. Only a selection was taken, and hits are over-represented in it overall.

SMILES	HUVEC inhibit	Fibroblast inh	H69AR growth 86K	HCT116 bCat-KO	PTEN del growth
Cc1cc(C(=O)N/N=C/c2cccc([N+](=O)[O-])c2)c(C)o1	/	/	/	82	90
CCN1CCCC1CN(Cc1cc2ccc(C)cc2[nH]c1=O)C(=S)Nc1ccc(OC)cc1OC (configuration not stated)	/	/	/	65	56
O=C(/C=C/c1cn(CC(O)CN2CCCCC2)c2ccccc12)c1cccs1 (configuration not stated)	/	/	/	2.7*	5
Cc1noc(C)c1CSc1nc2[nH]ncc2c(=O)n1-c1ccccc1	/	/	/	17	19
O=C(Nc1ccccc1Cl)c1cccc(NS(=O)(=O)c2ccccc2)c1	/	/	/	97	100
Cc1ccc(-c2csc3ncnc(N4CCN(C(=O)c5ccccc5)CC4)c23)cc1	59	74	22*	31	34
Cc1ccnc(NC(=O)c2c(O)c3ccccc3n(C)c2=O)c1	131	76	5.7*	/	/
CCOc1ccc2c(c1)c(N=O)c(O)n2C	/	/	/	87	87
CC1CN(C(=O)C2(C)CC2(Br)Br)CC(C)O1 (configuration not stated)	/	/	/	93	88
Cc1ccccc1C(=O)Nc1ccccc1	98	105	110	88	92
O=C(CN1CCSC1=NCc1ccccc1)c1ccccc1	/	/	/	84	84
CCC(=O)/C=C1/Sc2ccc(OC)cc2N1CC	87	94	75	67	78
O=C(CCn1c(=O)c2ccccc2n(Cc2ccccc2)c1=O)NCc1ccc2c(c1)OCO2	94	103	90	104	102
CN(C)CCN(C)Cc1ccccc1Sc1cccc2ccccc12	/	/	/	1.2*	1.5*
C=CCOC(=O)C1=C(C)NC(SCC(=O)OCC)=C(C#N)C1c1ccc(O)c(OC)c1 (configuration not stated)	75	102	82	97	98
Cc1cccc2sc(N(CCCN(C)C)C(=O)CCc3ccccc3)nc12	/	/	/	1.6*	1.9*
Cc1nc2cc(N3CCN(C)CC3)c(NC(=O)Cc3ccccc3)cc2c(=O)n1Cc1ccccc1	80	94	/	83	77
O=C(CCn1c(SCC(=O)NCc2ccco2)nc2ccccc2c1=O)NCCc1ccccc1	91	103	97	91	99
CCOc1cc(C(=O)Nc2cc(C)on2)cc(OCC)c1OCC	102	102	81	98	97
O=Cc1cn(CC(=O)N2CCOCC2)c2ccccc12	92	96	96	99	98
O=C(NC(Nc1nc2ccc([N+](=O)[O-])cc2s1)(C(F)(F)F)C(F)(F)F)c1cccnc1	/	/	/	2.2*	3.0*
CCCCC(O)(CCN1CCOCC1)c1ccc(Cl)cc1 (configuration not stated)	99	98	97	73	75
Cc1ccc(-n2c(SCC(=O)Nc3ccc4c(c3)OCCO4)nnc2-c2ccco2)cc1	57	43*	14*	91	92
Cc1ccc(C)c(-n2cc[nH]c2=S)c1	/	/	/	94	94
CC(C)c1cc(NCC2CCCO2)n2c(nc3ccccc32)c1C#N (configuration not stated)	80	95	9.7*	83	79
SMILES	HUVEC inhibit	Fibroblast inh	H69AR growth 86K	HCT116 bCat-KO	PTEN del growth
Cc1ccc(-c2nc3ccccc3s2)cc1NC(=S)NC(=O)/C=C/c1ccco1	/	/	/	7	7
CC(C)c1nnc(NC(=O)Cc2ccccc2[N+](=O)[O-])s1	/	/	/	85	104
COC(=O)c1ccc(CSc2nc3c(cnn3-c3ccc(C)cc3)c(=O)[nH]2)o1	29*	98	20*	97	86
N#Cc1c(C(F)(F)F)cc(-c2ccc(Cl)c(Cl)c2)nc1SCCN1CCOCC1	/	/	/	75	76
c1ccc(CCNc2ncnc3c2cnn3-c2ccccc2)cc1	96	111	74	81	86
COc1ccc(Cc2nnc(N/N=C/c3ccc(O)cc3)[nH]c2=O)cc1OC	/	/	/	5.5*	7
CCCCCCn1c(CN2CCCCC2C)nc2c1c(=O)n(C)c(=O)n2C (configuration not stated)	97	86	/	6.0*	10
Cc1ccccc1NC1=C/C(=N\S(=O)(=O)c2cccs2)c2ccccc2C1=O	/	/	/	1.5*	1.9*
COc1ccc(NC(=O)CSc2nc3c(c(=O)n2-c2ccccc2)SCC3)c(OC)c1	70	76	8.2*	83	94
Cc1ccc(C(=O)Nc2ccccc2C(=O)NC(CC(=O)O)C(=O)O)cc1 (configuration not stated)	104	99	88	86	99
Cc1cccc(CS(=O)(=O)c2nnc([C@H](Cc3ccccc3)NC(=O)OC(C)(C)C)o2)c1	47	108	0.5*	1.4*	1.4*
COc1ccc(NC(=O)c2cc3c(-c4ccc(OC)c(OC)c4)nn(C)c3s2)cc1OC	54	78	9.7*	57	54
COc1ccc(Nc2nc(N3CCCCC3)nc3ccccc23)c(OC)c1	72	77	9.0*	11	7
COc1ccc(N=CC2=C(O)c3ccccc3C2=O)cc1	83	104	35*	73	60
CCc1cccc(C)c1NC(=O)C1CN(S(=O)(=O)c2ccccc2)CCN1S(=O)(=O)c1ccccc1 (configuration not stated)	/	/	/	79	85
O=C(OCC(=O)N1CCN(C(=O)c2ccco2)CC1)c1cc(-c2ccc(Cl)c(Cl)c2Cl)nc2ccccc12	6.3*	104	0.9*	58	34
Cc1ccc2nc(-c3ccc(NC(=O)C4CCCO4)cc3)[nH]c2c1 (configuration not stated)	103	114	76	94	95
CC(C)(C)c1nc(N2CCN(C(=O)c3ccco3)CC2)c2nnn(Cc3ccccc3)c2n1	76	93	11*	60	60
CC(C)Sc1nc2c(cnn2-c2ccccc2)c(=O)[nH]1	79	92	86	93	104
COc1ccc(C(=O)Nc2ccc(Cl)c(Cl)c2)c(OC)n1	81	81	47	69	74
Nc1nnnn1/N=C/c1ccccc1OCc1ccc(Cl)cc1Cl	/	/	/	45	52
Cc1cc(Nc2ccccc2)nc(-c2ccccc2O)n1	/	/	/	45	28
Cc1ccc(C(NC(=O)NC(C)c2ccccc2)C(Cl)(Cl)Cl)cc1F (configuration not stated)	/	/	/	6.1*	3.4*
Cc1c(Cl)cccc1Nc1nc(N)nc(CSc2ncccn2)n1	100	85	1.4*	82	79
c1ccc(CNc2ncnc3c2cnn3-c2ccccc2)cc1	60	70	26*	43	32
SMILES	HUVEC inhibit	Fibroblast inh	H69AR growth 86K	HCT116 bCat-KO	PTEN del growth
Cc1ccsc1C1Nc2ccc3ncccc3c2C2=C1C(=O)CCC2 (configuration not stated)	/	/	/	84	77
CSc1cc(-c2ccccc2)n(Cc2ccccc2Cl)c(=O)c1C#N	62	55	4.8*	22	26
OCc1ccc(O)c2ncccc12	112	28*	22*	4.3*	5
C/C(=N\NC(=O)CNc1cccc(C)c1)c1ccc(Br)s1	/	/	/	79	88
Cc1ccsc1C(=O)N1CC(=O)Nc2ccccc21	89	93	30*	73	70
COc1ccc(C(=O)c2oc3ccccc3c2NC(C)=O)cc1	106	95	90	92	100
CCOC(=O)c1cnn(-c2sc(C(=O)OCC)c(C)c2C(=O)OCC)c1N	59	101	24*	/	/

Screens (PubChem BioAssay)
